Reference: ChEMBL document CHEMBL4513216, “Probing the Open Global Health Chemical Diversity Library for Multistage-Active Starting Points for Next-Generation Antimalarials” (ACS Infect Dis, 2020)

Assay: Toxicity liver stage against HepG2, at 10uM
Format: cell-based
Parameters: test concentration 10 uM, cell line HepG2-A16-CD81EGFP
Conditions: human, HepG2-A16-CD81EGFP cells; read-out: INHIBITION
Procedure, shortened: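 Uninfected HepG2-A16-CD81EGFP cells, 3 × 10^3 per well, 1536-well, plated on prespotted compound at 10 μM final, parasite-free screening media added to match infected plates; puromycin 10 μM positive, DMSO 0.5% negative; run in parallel with 48 h PbLuc assay at 37 °C, 5% CO2; viability by CellTiter-Glo luminescence, normalized to controls.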

Row | SMILES | cytotoxicity at 10 µM [%]
1 | CC(NC(=O)NCc1ccc(Cl)cc1)c1ccccn1 (stereo not given) | 3.42
2 | COCCn1cnnc1C1CCCN(C(C)C)C1 (stereo not given) | -27.6
3 | CN(C)C(=O)c1ccc(C2CCCN2C(=O)CCC2=NNC(=O)CC2)s1 (stereo not given) | 9.19
4 | CCCS(=O)(=O)N1CCc2c(COCC)cncc2C1 | 8.76
5 | O=C(CCCn1cncn1)N1CCC2(CC1)[C@H](O)C[C@@H]2OCCO | 5.3
6 | CN(Cc1cncnc1)[C@H]1CN(CC2CC2)[C@@H]2CCCO[C@@H]21 | -9.87
7 | CC(C)NC(=O)N1CCN(CC2CC2)CC2(CC(=O)N(C)C2)C1 (stereo not given) | -1.34
8 | CCNC(=O)CN1CCOC(c2ccccc2C(F)(F)F)C1 (stereo not given) | 3.09
9 | COc1ccccc1COCC(O)CN1CC(n2cccn2)C1 (stereo not given) | -6.25
10 | Cc1cnc(CNC(=O)NCc2cccnc2N(C)C)s1 | -12.4
11 | Cc1cc(NC(=O)N2CCN(C)CC2C)n(Cc2ccccc2)n1 (stereo not given) | 11.4
12 | CN(C)C(C(=O)N1CCN(C(=O)c2ccc[nH]2)CC1)c1ccc(F)cc1 (stereo not given) | -5.19
13 | O=C(N1CCCC1)N1CCC(Nc2ccncn2)CC1 | -42.1
14 | CC(C)N1CCN(C(=O)Cc2csc(-c3ccco3)n2)CC1 | -2.93
15 | CC(C)CN1CCCn2nc(CNC(=O)CCCc3cn[nH]c3)cc2C1 | -6.36
16 | CCc1ccc2nc(NCCCN(CCO)CCO)cc(C)c2c1 | -13.3
17 | CC(C)c1cc(NC(=O)CN2CCc3c(nc(C(C)C)n3C)C2)on1 | -12.3
18 | CCc1nnc(CN(C)C2CCCN(Cc3noc(C4CC4)n3)C2)o1 (stereo not given) | 2.27
19 | CC(C)CC(=O)N1CCCC1c1cc(CO)[nH]n1 (stereo not given) | 3.05
20 | Cc1nc(N(Cc2ccncc2)CC2CCCO2)c2ccsc2n1 (stereo not given) | -155
21 | CC1(C)CN(C(=O)Nc2cc(C(F)(F)F)c[nH]c2=O)CCO1 | 5.12
22 | CN1CCN(C2CCN(CCOc3ccccc3)CC2)C1=O | -2.15

Row | SMILES | cytotoxicity at 10 µM [%]
23 | CCOc1cc(CN(C)CCC(=O)OC)ccc1OC(F)F | -0.769
24 | Cc1nccn1[C@@H]1CC[C@@H](NC(=O)CCOc2ccccc2)[C@H]1O | -12.7
25 | COc1cc(OC)c(C2CC(=O)Oc3cc(C)[nH]c(=O)c32)c(OC)c1 (stereo not given) | -6.24
26 | CCc1cnc(CNC(=O)NCCc2ccc(O)cc2)s1 | 2.31
27 | Cc1ccc(CN2CCO[C@@H]3C[C@@H](C(=O)NC(C)C)C[C@H]32)o1 | 6.1
28 | O=C(NCc1cccs1)[C@@H]1CC[C@@H]2[C@@H](CCN2CC2CCC2)O1 | -10.2
29 | CCCOC1CCCN(C(=O)c2ccc(S(N)(=O)=O)cc2)C1 (stereo not given) | -13.6
30 | O=C1NC(=O)c2c3c(nc(O)c21)CCCC3 | -4.69
31 | Cc1ccc(C)c(S(=O)(=O)NCCOc2ccc3nnc(C)n3n2)c1 | -11.3
32 | O=C(Cc1ccc2c(c1)CCC2)NC1CCN(Cc2ccccc2)CC1 | 1.88
33 | O=C(c1cnc(OCC(F)(F)F)c(Cl)c1)N1CCc2ccc(O)cc2C1 | -5.38
34 | CC(C)c1nn(C)c(Cl)c1CNCc1cccnc1N(C)C | 10.7
35 | COc1nc(C)ccc1CNC(=O)NC(C)(C)c1ncc(C)s1 | 14.7
36 | Cc1cccc(C(C(=O)NCCCc2ccccn2)N(C)C)c1 (stereo not given) | -7.16
37 | CN(C)C(=O)c1nn(C)c2c1CN(Cc1cccs1)C2 | 4.9
38 | C[C@@H]1CN(c2ccc(Cl)cn2)C[C@@]1(O)C1CC1 | -2.81
39 | CC(C)c1cc(NC(=O)CN2CCC(C(N)=O)CC2)on1 | -6.37
40 | Cn1cc(CCNC(=O)N2CCCC(Cc3nccn3C)C2)cn1 (stereo not given) | -4.52
41 | CCOCCn1c(=O)[nH]c2cc(C(=O)N(C)Cc3cc(C)[nH]n3)ccc21 | -0.673
42 | O=C(c1cccc(Cn2ccnc2)c1)N1CCCC(n2ccnc2)C1 (stereo not given) | -6.61
43 | O=C(CN1CCCC(Cn2cncn2)C1)NCCCc1ccccc1 (stereo not given) | -10.7
44 | CC1CCN(c2ncc(-c3ccccc3F)c(-c3nccn3C)n2)CC1 | 27.1

Row | SMILES | cytotoxicity at 10 µM [%]
45 | CS(=O)(=O)NCc1cnc2n1CCN(Cc1ccccn1)CC2 | 8.85
46 | O=C(Cn1nc(Br)nc1Br)N1CCOCC1 | -1.14
47 | Cc1cc(C)c(CNC(=O)NC2CCN(C(=O)C(C)C)CC2)c(C)c1 | 9.46
48 | CN(C)c1cc(CC(NC(=O)C2CC2)c2ccccc2)nc(C2CC2)n1 (stereo not given) | 5.73
49 | O=C(c1ccccn1)N1CCC(Nc2cccnn2)CC1 | -0.121
50 | COCCOc1ncccc1C(=O)N(C)c1ccc(OC)c(OC)c1 | -46.7
51 | CNc1snc(C)c1C(=O)N1CCCC(n2nc(C)nc2C)C1 (stereo not given) | -7
52 | COCCCC1(CO)CCCN(CCOC)C1 (stereo not given) | -1.87
53 | O=C(O)c1cc2c(nc1NCC1CC1)CCN(C1CCOC1)CC2 (stereo not given) | 7.83
54 | O=C(c1ccnc(-n2cnnc2)c1)N1CCCC2(CCOC2)C1 (stereo not given) | -15.1
55 | CCc1nc(C(=O)N(C)CC(=O)N(C)C)nn1-c1ccccc1Cl | -23.5
56 | COc1cccc(OCc2cc(C(=O)N3CC(O)C3)n[nH]2)c1 | 2.81
57 | CC(C)N(C)[C@@H]1CCN(C(=O)[C@H]2CCCO2)[C@H]1Cc1cnn(C)c1 | 0.428
58 | Cc1ccc(S(C)(=O)=O)cc1NCC(=O)NCCC1=CCCCC1 | 0.846
59 | Cc1nc([C@@H]2C[C@@H]3CCN(C(=O)c4ccnnc4)C[C@H]3O2)sc1C | 2.68
60 | COCCn1ccnc1C1CCCN(c2ncnc3c2CCC3)C1 (stereo not given) | 1.66
61 | Cc1ccc(F)cc1C(=O)NCc1ccc(C(=O)O)o1 | -10.1
62 | COCCN1CCN(Cc2c(C3CCNCC3)[nH]c3ncccc23)CC1 | -23.2
63 | CCCn1ncnc1C(C)NC(=O)C1CCN(CC(N)=O)CC1 (stereo not given) | -140
64 | CN(Cc1noc2c1CCCC2)C(=O)Nc1ccc2oc(=O)n(C)c2c1 | -2.36
65 | O=C(CC1=CCCCC1)NCc1ccnc(OC2CCOCC2)c1 | -0.103
66 | Cc1cc(C)n(C2CN(CCC(=O)NCCc3ccccc3)C2)n1 | 11.8

Row | SMILES | cytotoxicity at 10 µM [%]
67 | O=C1OCCN1CCNC(=O)C1(N2CCCCC2)Cc2ccccc2C1 | -6.77
68 | O=C(Nc1ccc(-n2ccnc2)c(F)c1)C1CCN(C(=O)C2CC2)CC1 | 1.21
69 | COc1cc(CNC(=O)CNc2cc(Cl)ccc2OC)ccn1 | -8.92
70 | Cc1nc(NC(=O)NCc2nc3cccc(C)c3n2C)oc1C | -6.71
71 | CC(=O)Nc1cnc(-n2ccnc2)nc1 | -1.25
72 | Cc1cc(F)c2c(c1)CCCN2C(=O)c1cncc(Br)c1 | 1.25
73 | CCN1CCN(C(=O)c2cccc(CN3CCOCC3)c2)CC1 | 7.12
74 | CN(C)c1ncccc1CNS(=O)(=O)c1ccc(F)c(F)c1 | -7.18
75 | COCC(=O)N1CCC2(CC1)COc1ccccc1S(=O)(=O)N(C)C2 | 9.7
76 | Cc1cccc(CNC(C)c2ccc(OCC(=O)NC3CC3)cc2)c1 (stereo not given) | -10
77 | Cc1ccc(N2CCCC(NC(=O)CCc3ccccn3)C2=O)cc1 (stereo not given) | -2.16
78 | CCN(Cc1ccoc1)C(=O)c1cc2c(c(S(N)(=O)=O)c1)CCC2 | -4.97
79 | CC(C)NC(=O)[C@@H]1C[C@H]2NCC[C@H]2O1 | -96.9
80 | CN(CC(=O)NC1CC1)S(=O)(=O)c1ccc(F)cc1Cl | -8.06
81 | COC(=O)CC(c1cccc(OC(F)F)c1)c1oc(C)cc(=O)c1O (stereo not given) | -9.11
82 | CCNc1nc(C(=O)N(C)Cc2nc(CC)no2)cs1 | -6.56
83 | CCCN1CCC(Cc2noc(-c3cccnc3OC)n2)CC1 | -11.1
84 | CCc1noc(C(C)N(C)CC(=O)Nc2ccccc2Cl)n1 (stereo not given) | -0.0195
85 | CN(C)S(=O)(=O)c1ccc(CNC(=O)C2CC2)cc1 | 7.04
86 | N#Cc1ccnc(SCC2CN=C(N3CCOCC3)S2)c1 (stereo not given) | -22.9
87 | COc1cccc(-c2cc(C(=O)Nc3nc[nH]n3)[nH]n2)c1 | -5.51
88 | COc1ccc(-c2nc(CCNC(=O)NCC3CCOC3)co2)cc1 (stereo not given) | -3.1

Row | SMILES | cytotoxicity at 10 µM [%]
89 | Nc1c(N2CCCC2)ncnc1N1CCOCC1 | 12.8
90 | COc1ccccc1CC(=O)N1CCC(NCc2c[nH]nc2C)CC1 | -13.5
91 | CCC(=O)N1CCN(C(=O)c2cn3ccsc3n2)[C@H]2CS(=O)(=O)C[C@H]21 | 4.95
92 | CSc1nc2cc(C)n(CC(=O)NC(C)C)c2c(=O)n1CC(C)C | -4.1
93 | CC1(C)CC(=O)c2cnc3nc(N4CCOCC4)nc(O)c3c2C1 | 1.21
94 | Cc1nccn1-c1cc(CNC(=O)CCS(=O)(=O)C2CCCC2)ccn1 | -1.71
95 | Cc1cnn(CC2CN(Cc3nccn3C)CCO2)c1 (stereo not given) | -2.06
96 | Cc1csc(N2CCN(C(=O)c3cc(C4CC4)[nH]n3)CC2)n1 | 3.34
97 | O=C(c1cccs1)N1CC[C@H]2[C@@H]1CCC(=O)N2c1cccnc1 | -74.3
98 | CNCCNc1ccc(-c2nc(-c3cccc(OC)c3OC)no2)cn1 | -2.4
99 | COCCCNC(=O)C(C)n1cc(Br)cn1 (stereo not given) | 12.2
100 | Cc1ccn(CCC(=O)NCc2ccc(C)o2)n1 | -2.96
101 | CC(C)Cc1nc(CN(C)CCOc2ccccc2F)no1 | -0.731
102 | CC(C)c1nc(C2CCCN(C(=O)c3ccc4nncn4c3)C2)no1 (stereo not given) | -4.38
103 | COc1cccc(F)c1C(=O)N1C[C@@H](CN(C)CCO)[C@@H](CO)C1 | -5.88
104 | O=C1O[C@@H]2CN(Cc3cccc(F)c3)C[C@@H]2N1CCCN1CCOCC1 | -9.9
105 | CCN1C(=O)CCCC12CCCN(C(=O)c1ccoc1)C2 (stereo not given) | -5.83
106 | Cc1nsc(N2CCCN(c3nc(C4CC4)ns3)CC2)n1 | -11.5
107 | Cc1nc(N2CCCC2)nc2c1CCN(C(=O)NC(C)C)CC2 | 2.93
108 | c1ccc2[nH]c(C3CCN(Cc4nc(C5CC5)no4)CC3)cc2c1 | 9.02
109 | CC(C)Nc1nc2c(s1)C(=O)CN(C(=O)NCc1ccccc1)C2 | 75.6
110 | Cc1ccccc1C(=O)NC[C@@H]1CCN(C(=O)c2cscn2)C[C@H]1O | -52.2
